Test results published in ChEMBL document CHEMBL4725418, “Design, Synthesis, and Structure-Activity Relationship Studies of Dual Inhibitors of Soluble Epoxide Hydrolase and 5-Lipoxygenase” (J Med Chem, 2020).
In brackets after ≈: the same amount, converted by molar mass. Activity calls are given as the source filed them. The rule behind the calls is not given here.

Legend:
[1] = target: T1, Polyunsaturated fatty acid 5-lipoxygenase (Homo sapiens, UniProt P09917); assay: Inhibition of 5-LOX (unknown origin) expressed in Escherichia coli BL21-(DE3) pre-incubated for 15 mins before AA substrate addition and measured after 10 mins by HPLC/UV assay
T1 sequence (P09917 whole entry): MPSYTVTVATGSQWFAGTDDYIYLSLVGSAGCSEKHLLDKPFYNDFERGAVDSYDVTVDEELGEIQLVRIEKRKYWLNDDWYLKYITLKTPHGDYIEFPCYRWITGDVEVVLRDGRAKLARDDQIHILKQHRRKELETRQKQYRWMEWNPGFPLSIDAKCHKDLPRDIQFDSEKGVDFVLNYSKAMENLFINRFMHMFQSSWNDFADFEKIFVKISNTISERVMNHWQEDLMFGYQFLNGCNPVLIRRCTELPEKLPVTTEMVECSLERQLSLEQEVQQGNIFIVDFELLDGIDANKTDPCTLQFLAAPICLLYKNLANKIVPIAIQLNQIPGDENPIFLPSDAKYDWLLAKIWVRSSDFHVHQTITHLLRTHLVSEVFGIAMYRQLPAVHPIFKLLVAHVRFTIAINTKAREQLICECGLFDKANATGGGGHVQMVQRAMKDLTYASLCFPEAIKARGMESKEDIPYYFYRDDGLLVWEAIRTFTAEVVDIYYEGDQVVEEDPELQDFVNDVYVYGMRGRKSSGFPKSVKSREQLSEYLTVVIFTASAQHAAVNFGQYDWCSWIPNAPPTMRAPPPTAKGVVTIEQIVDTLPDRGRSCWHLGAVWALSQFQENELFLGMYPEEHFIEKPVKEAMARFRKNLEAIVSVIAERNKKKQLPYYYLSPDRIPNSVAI
Summary of the method: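 Recombinant 5-LOX activity measured with arachidonic acid as substrate; product formation monitored by HPLC. IC50 from at least three independent determinations (n ≥ 3), reported with 95% confidence interval.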

[2] = target: T2, Bifunctional epoxide hydrolase 2 (Homo sapiens, UniProt P34913); assay: Inhibition of human sEH (1 to 555 residues) expressed in Escherichia coli BL21-(DE3) using PHOME substrate incubated for 30 to 45 mins by fluorescence based assay
T2 sequence (P34913 whole entry): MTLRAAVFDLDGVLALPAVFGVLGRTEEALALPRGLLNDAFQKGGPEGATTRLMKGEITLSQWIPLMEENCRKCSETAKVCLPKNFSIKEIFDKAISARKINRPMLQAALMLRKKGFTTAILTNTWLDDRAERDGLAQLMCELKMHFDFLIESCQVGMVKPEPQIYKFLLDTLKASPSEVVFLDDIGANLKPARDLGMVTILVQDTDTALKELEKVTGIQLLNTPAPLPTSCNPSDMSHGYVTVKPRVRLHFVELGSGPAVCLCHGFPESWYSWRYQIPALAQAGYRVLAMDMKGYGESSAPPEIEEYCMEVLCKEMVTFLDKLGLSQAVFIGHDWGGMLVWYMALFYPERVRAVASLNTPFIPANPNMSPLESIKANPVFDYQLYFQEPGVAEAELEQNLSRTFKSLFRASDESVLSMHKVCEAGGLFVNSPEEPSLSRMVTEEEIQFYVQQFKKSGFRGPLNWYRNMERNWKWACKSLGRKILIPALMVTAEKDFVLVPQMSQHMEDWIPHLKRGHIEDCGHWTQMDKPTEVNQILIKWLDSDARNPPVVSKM

[3] = Metabolic stability in rat liver microsomes assessed as compound remaining after 60 mins; type: ADME, Microsome; settings: read-out: Stabilty
Summary of the method: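 Compound incubated with rat liver microsomes for 60 min; percent parent compound remaining determined; n ≥ 3.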

[4] = Solubility in pH 7.4 DPBS buffer; type: physicochemical
HepG2 [5] = assay: Cytotoxicity in human HepG2 cells assessed as reduction in on cell viability at 7 uM incubated for 48 hrs by CellTiter-Glo luminescent cell viability assay; type: cell-based; settings: hepg2, 48 h
Summary of the method: (§1)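 Cell viability measured by CellTiter-Glo luminescence, quantifying ATP as an indicator of viable cells.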

Mus musculus = assay: Anti-fibrotic activity in C57BL/6 mouse model of unilateral ureter obstruction-induced kidney inflammation and fibrosis assessed as inhibition of tubulo-interstitial fibrosis by measuring reduced fibrillar collagen at 3 mg/kg, ip dosed daily for 7 days by Sirius red staining method; type: functional, organism-based; settings: time 7.0 day
Summary of the method: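 Mice with unilateral ureter obstruction to induce kidney inflammation and fibrosis, given compound or vehicle intraperitoneally. Ligated (UUO) and contralateral kidneys taken at day 7. Fibrosis read by AZAN and Sirius Red staining, with Sirius Red imaged under bright and polarized light. Macrophages detected by F4/80 staining, quantified as positive area. Col1a1, FN1, TNFα and Ccl2 mRNA measured in whole-kidney homogenates by real-time qRT-PCR normalized to GAPDH.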

HepG2 [6] = assay: Cytotoxicity in human HepG2 cells assessed as effect on cell viability up to 25 uM incubated for 48 hrs by CellTiter-Glo luminescent cell viability assay; type: cell-based; settings: hepg2, 48 h; summary of the method: as §1

| SMILES | IC50 [1] [nM] | IC50 [2] [nM] | further results |
| --- | --- | --- | --- |
| C[C@H](C#Cc1cccc(C(=O)NCCC(c2ccccc2)c2ccc(S(N)(=O)=O)cc2)c1)N(O)C(N)=O (stereo partly drawn) | 1000 | 2.4 |  |
| NC(=O)N(O)CC#Cc1cccc(C(=O)NCc2ccccc2C(F)(F)F)c1 | 4000 | 50 |  |
| C[C@H](C#Cc1cccc(C(=O)NCCC(c2ccc(F)cc2)c2ccc(OC(F)(F)F)cc2)c1)N(O)C(N)=O (stereo partly drawn) | 260 | 2.4 | remaining at 1 h [3]: 43%; solubility [4]: 10 µM (≈ 5.44 µg/mL) |
| CC(C#Cc1cccc(C(=O)NCc2ccccc2C(F)(F)F)c1)N(O)C(N)=O (stereo not drawn) | 700 | 90 |  |
| CC(C#Cc1cccc(C(=O)NCCC(c2ccccc2)c2ccc(OC(F)(F)F)cc2)c1)N(O)C(N)=O (stereo not drawn) | 110 | 7 |  |
| CC(C#Cc1cccc(C(=O)NCCC(c2ccccc2)c2ccc(C(F)(F)F)cc2)c1)N(O)C(N)=O (stereo not drawn) | 150 | 2.7 |  |
| C[C@H](C#Cc1cccc(C(=O)NCCC(c2ccccc2)c2ccc(Cl)c(Cl)c2)c1)N(O)C(N)=O (stereo partly drawn) | 96 | 2.1 |  |
| CNc1nc(C)nc(N2CCC(C(=O)NCc3ccccc3OC(F)(F)F)CC2)n1 |  | 1 |  |
| CC(C#Cc1cccc(C(=O)NCc2ccc(F)cc2C(F)(F)F)c1)N(O)C(N)=O (stereo not drawn) | 1300 | 29 |  |
| C[C@H](C#Cc1cccc(C(=O)NCCN(c2ccccc2)c2ccccc2)c1)N(O)C(N)=O | 110 | 5 | remaining at 1 h [3]: 17%; solubility [4]: 3 µM (≈ 1.33 µg/mL) |
| CC(C#Cc1cccc(C(=O)NCCC(c2ccccc2)c2ccc(F)cc2)c1)N(O)C(N)=O (stereo not drawn) | 160 | 2 |  |
| CC(C)CC(C#Cc1cccc(C(=O)NCc2ccccc2C(F)(F)F)c1)N(O)C(N)=O (stereo not drawn) | 600 | 5 |  |
| CC(C#Cc1cccc(C(=O)NCc2ccc(Cl)cc2Cl)c1)N(O)C(N)=O (stereo not drawn) | 600 | 40 |  |
| CC(C#Cc1ccc(C(=O)NCc2ccccc2C(F)(F)F)cc1)N(O)C(N)=O (stereo not drawn) | 1000 | 2600 |  |
| CC(C#Cc1cccc(C(=O)NCc2ccccc2OC(F)(F)F)c1)N(O)C(N)=O (stereo not drawn) | 1000 | 16 |  |
| CC(C#Cc1ccc(C(=O)NCc2ccccc2C(F)(F)F)o1)N(O)C(N)=O (stereo not drawn) | 4000 | 600 |  |
| CC(C#Cc1cccc(C(=O)NCCC(c2ccccc2)c2ccc(Cl)cc2)c1)N(O)C(N)=O (stereo not drawn) | 120 | 2 |  |
| CC(C)C(C#Cc1cccc(C(=O)NCc2ccccc2C(F)(F)F)c1)N(O)C(N)=O (stereo not drawn) | 500 | 11 |  |
| CC(C#Cc1cccc(C(=O)NCc2cccc(F)c2)c1)N(O)C(N)=O (stereo not drawn) | 4000 | 9000 |  |
| C[C@H](C#Cc1cccc(C(=O)NCCC(c2ccc(F)cc2)c2ccc(C(F)(F)F)cc2)c1)N(O)C(N)=O (stereo partly drawn) | 220 | 1.6 | Activity (HepG2 [5]): Toxic; remaining at 1 h [3]: 66%; Activity (Mus musculus): inactive; solubility [4]: 3 µM (≈ 1.58 µg/mL); Activity (HepG2 [6]): Non-Toxic |
| CCC(C#Cc1cccc(C(=O)NCc2ccccc2C(F)(F)F)c1)N(O)C(N)=O (stereo not drawn) | 500 | 22 |  |
| C[C@H](C#Cc1ccc(Cc2ccc(F)cc2)s1)N(O)C(N)=O [ATRELEUTON] | 90 | 2700 | solubility [4]: 30 µM (≈ 9.55 µg/mL) |
| CC(C#Cc1cccc(C(=O)NCCc2ccc(F)cc2)c1)N(O)C(N)=O (stereo not drawn) | 3100 | 1200 |  |
| O=C(Cc1ccc(Oc2nc3ccccc3s2)cc1F)NCCc1ccc(F)cc1 |  | 130 |  |
| Cc1ccc(C(=O)NCc2ccccc2C(F)(F)F)cc1C#CC(C)N(O)C(N)=O (stereo not drawn) | 1700 | 3100 |  |
| COc1ccc(CNC(=O)c2cccc(C#CC(C)N(O)C(N)=O)c2)c(C(F)(F)F)c1 (stereo not drawn) | 1700 | 4 |  |

More lines, in order of falling IC50 [2], values ahead:

| IC50 [1] [nM] | IC50 [2] [nM] | SMILES | further results |
| --- | --- | --- | --- |
| 1700 | 3100 | CC(C#Cc1cccc(C(=O)NCCc2c[nH]c3ccccc23)c1)N(O)C(N)=O (stereo not drawn) |  |
| 10000 | 500 | CC(C#Cc1cncc(C(=O)NCc2ccccc2C(F)(F)F)c1)N(O)C(N)=O (stereo not drawn) |  |
| 600 | 60 | C[C@H](C#Cc1cccc(C(=O)NCc2ccccc2C(F)(F)F)c1)N(O)C(N)=O |  |
| 700 | 60 | C[C@@H](C#Cc1cccc(C(=O)NCc2ccccc2C(F)(F)F)c1)N(O)C(N)=O |  |
| 300 | 12 | CCCC(C#Cc1cccc(C(=O)NCc2ccccc2C(F)(F)F)c1)N(O)C(N)=O (stereo not drawn) |  |
|  | 6 | CS(=O)(=O)c1ccc(C(CCNC(=O)c2ccc(C#N)nc2)c2ccc(F)cc2)cc1 (stereo not drawn) |  |
| 230 | 3 | C[C@H](C#Cc1cccc(C(=O)NCC[C@H](c2ccc(F)cc2)c2ccc(C(F)(F)F)cc2)c1)N(O)C(N)=O |  |
|  | 3 | CNc1nc(C)nc(N2CCC(C(=O)NCc3ccccc3C(F)(F)F)CC2)n1 |  |
| 900 | 3 | C[C@H](C#Cc1cccc(C(=O)NCCC(c2ccccc2)c2ccc(NS(C)(=O)=O)cc2)c1)N(O)C(N)=O (stereo partly drawn) |  |
|  | 3 | CNc1nc(C)nc(N2CCC(C(=O)NCc3ccc(F)cc3C(F)(F)F)CC2)n1 |  |
| 160 | 3 | C[C@H](C#Cc1cccc(C(=O)NCC[C@@H](c2ccc(F)cc2)c2ccc(C(F)(F)F)cc2)c1)N(O)C(N)=O |  |
| 300 | 2 | CC(C#Cc1cccc(C(=O)NCCC(c2ccccc2)c2ccccc2)c1)N(O)C(N)=O (stereo not drawn) | remaining at 1 h [3]: 27%; solubility [4]: 3 µM (≈ 1.32 µg/mL) |
